TRPC6 inh – mouse TRPC6 channel inhibitors, primary screen, cell-based, HEK293, membrane potential dye | B-score at 10 µM | Short transient receptor potential channel 6 (Mus musculus), Q61143 | actives 1.1% (n = 310,000) | ACh-evoked depolarization; hits give low values;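 active = B-score under library mean minus 3 SD, initial fluorescence not abnormally high, positive integrated signal ratio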;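 also: B-score derived from integrated fluorescence ratio over the kinetic read; more negative B-score means stronger inhibition of depolarization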
TRPC6 activator – mouse TRPC6 channel activators, primary screen, cell-based, HEK293, membrane potential dye; actives 0.13% (n = 310,000); B-score at 10 µM; Short transient receptor potential channel 6 (Mus musculus), Q61143; HEK293-TRPC6 membrane potential dye fluorescence; hits give high values;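 active = B-score of the integrated fluorescence ratio above library mean plus 3 SD, and starting fluorescence ratio within library mean plus 5 SD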;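 also: higher score means more depolarization so channel activation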
TRPC4 inh – inhibitors of mouse TRPC4 channel, primary screen, Fluo4 calcium, HEK293 TRPC4beta/mu-opioid cells; DAMGO-evoked Fluo4 calcium flux; hits give low values; actives 0.39% (n = 300,000); Short transient receptor potential channel 4 (Mus musculus), Q9QUQ5; AID 2247, 2010; B-score at 10 µM;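 active = B-score over 3 SD under the library average, no early fluorescence shift, positive overall ratio signal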
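Assay system: TRPC4beta/mu-opioid receptor HEK293 cell line; compound dosing: single concentration per test compound; detection: Fluo4 Ca2+ flux fluorescence; evaluation: per-well B score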
TRPC4 PAM – positive allosteric modulators of TRPC4, primary screen, cell-based, mouse TRPC4beta, HEK293 mu-opioid, Fluo-4 calcium | actives 0.42% (n = 310,000) | B-score at 10 µM | DAMGO EC20, Fluo-4 Ca2+ flux; hits give high values;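 active = B-score of calcium response area above 5 SD of library B-scores, with initial fluorescence ratio within 5 SD of library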;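 also: B-score of integrated fluorescence ratio over time as area under calcium response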
TRPC4 act – activators of mouse TRPC4 channel, primary screen, Fluo4 calcium, HEK293 TRPC4beta/mu-opioid cells; Short transient receptor potential channel 4 (Mus musculus), Q9QUQ5; Fluo4 calcium fluorescence; hits give high values; B-score at 10 µM; actives 0.49% (n = 310,000);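 active = B-score above 5 SD of library B-scores, and initial fluorescence ratio not above library mean plus 5 SD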;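 also: positive B-score marks a calcium rise read as TRPC4 activation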
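Material: HEK293 stable line with TRPC4beta plus mu-opioid receptor; technique: Fluo4 calcium-sensitive dye fluorescence, kinetic, 1 Hz baseline; timing: Fluo4 dye loading 45 min at room temperature, 110 s recording; controls: assay buffer as low control, maximal DAMGO as high control; read-out: integrated baseline-normalised fluorescence ratio, converted to per-well B score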
Kir21 block – inhibitors of mouse Kir2.1 inward-rectifier potassium channel; Inward rectifier potassium channel 2 (Mus musculus), P35561; HEK293-Kir2.1, FluxOR thallium flux fluorescence; hits give low values; actives 0.85% (n = 310,000); B-score at 10 µM;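 active = fluorescence ratio B-score at or below minus 3 SD of library scores, with starting-brightness B-score within 2 SD, cut at about -4.2 in these data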;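 also: channel flux triggered by added potassium and thallium sulfate stimulus; B-score of peak minus minimum fluorescence over baseline after thallium stimulus; more negative B-score means stronger Kir2.1 block with less thallium influx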
The depositor's hits bear a star; i = inactive. Most compounds without a hit are left out; they make up all but 3% or so of the library.

SMILES	TRPC6 inh	TRPC6 activator	TRPC4 inh	TRPC4 PAM	TRPC4 act	Kir21 block
Cc1cccc(-c2nnc(SCc3ccc(C#N)cc3)n2Cc2ccco2)c1	i	i	i	i	i	-5.3*
Cc1oc(-c2ccc(Cl)cc2)nc1CSCC(=O)NC1CCN(Cc2ccccc2)CC1	i	i	i	12*	i	-1.8
O=C(NC1CCOCC1)C1CCC(=O)N(CCc2cccc(F)c2)C1 (stereo unspecified)	i	i	i	i	i	0.5
CN1CCN(CC(=O)N2c3ccccc3C(C)(c3ccccc3)CC2(C)C)CC1 (stereo unspecified)	i	i	i	i	i	-6.2*
COc1ccc(S(=O)(=O)NCCN2CCNC2=O)cc1OC	i	i	i	i	i	-0.24
O=C(COC(=O)C1=COCCO1)Nc1ccc(OC(F)F)cc1	i	i	i	i	i	-0.02
CCc1ccc(CN(C)C(=O)c2cc(COc3ccc(OC)cc3Cl)on2)nc1	i	i	i	i	i	-2.4
Cc1ccc(SC[C@H](C)CN2CC[C@H](C)CCC2=O)cc1	i	i	i	i	i	-4.7*
CN(CC(=O)Nc1ccc(F)cc1)C(=O)COC(=O)CNC(=O)c1sc2ccccc2c1Cl	i	i	i	i	i	1.5
COc1cc(C(=O)NC(C)c2ccc3ccccc3c2)cc(Cl)c1O (stereo unspecified)	i	i	i	i	i	0.84
CCCCN(CC)CCCNC(=O)c1ccc(CS(=O)(=O)c2ccccc2C)o1	i	i	i	i	68*	-0.53
C=CCn1cccc(C(=O)Nc2ccc(OCC)cc2)c1=O	i	i	i	i	i	1.1
Cc1cccc(Cn2cc(/C=C/[N+](=O)[O-])c3ccccc32)c1	i	i	i	i	i	-2.5
Cc1cc(C)nc(/N=C(\N)Nc2ccc(C(C)C)cc2)n1	i	i	i	i	i	-1.3
CC(Oc1ccc(Cl)cc1Cl)c1nc(-c2ccc(NC(=O)c3cccnc3)cc2)no1 (stereo unspecified)	i	i	i	i	i	0.24
COc1ccccc1CNC(=O)C(C)n1nc(C)n2c(cc3occc32)c1=O (stereo unspecified)	i	i	i	i	i	-1.5
Cc1cccc(C(=O)Nc2sc(-c3ccccc3)cc2C(=O)O)c1	i	i	-6*	i	i	-1.2
CC1(C)C2C/C(=N\O)C(C)(/[N+]([O-])=C/c3cccc([N+](=O)[O-])c3)CC21 (stereo unspecified)	i	i	i	i	i	-1
Fc1ccc(-c2nn(-c3ccccc3)cc2CNCc2ccccc2)cc1	i	i	i	i	96*	-3
Cc1cccc(OCCC(=O)NCC(c2ccccc2)N(C)C)c1 (stereo unspecified)	i	i	i	i	103*	-1.8
COC(=O)c1c(C)oc(C)c1S(=O)(=O)NCc1ccc(Cl)cc1Cl	i	i	i	i	i	-5.1*
O=[N+]([O-])c1ccc(O)c2ncccc12	i	i	i	i	i	-0.09
COC(=O)N/N=C\c1c(C)nn(-c2ccccc2)c1Cl	i	i	i	i	i	-1.4
CN(C)CCOc1cccc(Cl)c1	i	i	i	i	i	1
CCN(CC)CCOc1ccc(Br)cc1	i	i	i	11*	i	0.09
SMILES	TRPC6 inh	TRPC6 activator	TRPC4 inh	TRPC4 PAM	TRPC4 act	Kir21 block
c1ccc(Nc2c3c(nc4ccccc24)CCC3)cc1	i	i	i	i	i	-4.9*
COc1ccc(S(=O)(=O)Nc2ccccc2SC)cc1C	i	i	i	i	i	-6.7*
COc1ccc(C2c3c(ncn(CCCO)c3=N)Oc3ccc4ccccc4c32)cc1 (stereo unspecified)	i	i	i	i	i	-3
Cc1[nH]n(-c2ncc(-c3ccccc3)s2)c(=O)c1C(c1ccc(Br)cc1)C(C#N)C#N (stereo unspecified)	i	i	i	i	i	-5.6*
COc1ccc(S(=O)(=O)N2CCc3ccccc32)cc1C(=O)Nc1ccc(C(N)=O)cc1	i	i	i	i	i	0.81
Cc1ccc(SCCN)cc1C	i	i	i	i	83*	1.3
Cc1ccc(S(=O)(=O)N2CCN(C(=O)c3ccc(Cl)nc3)CC2)cc1	i	i	i	i	i	1.3
CN(C)CCNc1ncnc2oc(-c3ccccc3)c(-c3ccccc3)c12	i	i	i	i	i	-4.7*
O=C(Nc1cccc(Cl)c1)c1ccc(-n2cncn2)c([N+](=O)[O-])c1	-5.5*	i	i	i	i	1.5
CCC(=O)Nc1ccc(N2CCCCC2)c(C(=O)Nc2ccc(OC)cc2)c1	i	i	i	i	i	1.4
COc1cc(NC(=O)Cn2cnc(S(=O)(=O)N3CCOCC3)c2)cc(OC)c1OC	i	i	i	i	i	-0.04
Cc1cccc(NC(=O)CSc2nnc(-c3cc(C)n(-c4ccccc4)c3C)o2)c1C	i	i	-7*	i	i	-0.98
O=C(O)C1CC=CCC1C(=O)Nc1ccc(N2CCN(Cc3ccccc3)CC2)cc1 (stereo unspecified)	i	i	i	i	i	0.08
COC(=O)[C@@]1(Cc2ccc(F)cc2)[C@H]2c3cc(C(=O)N(C)C)n(CCc4ccccn4)c3C[C@H]2CN1C(=O)c1ccccc1	i	i	i	i	143*	1
N#Cc1nnn(-c2ccc(Cl)cc2)c1N	i	i	i	i	i	-0.05
c1ccc(-c2n[nH]c3c2CCC3)cc1	i	i	i	i	i	-0.36
CCCCC(=O)N(c1ccc(C(=O)O)cc1)c1nc(-c2ccc(Cl)cc2)c(CC)s1	i	i	-6*	i	i	-1.1
COCc1cc(CN2CCCC(C(=O)Nc3cccc(-n4cnnn4)c3)C2)ccc1OC (stereo unspecified)	i	i	i	i	i	-0.28

Bioassay records: PubChem, Johns Hopkins Ion Channel Center
